Laboratory results reported in PubChem BioAssay AID504383 (The Scripps Research Institute Molecular Screening Center, 2011).
The campaign covered roughly 2,500 compounds. About 1,200 (48%) were called active. The set was probably picked from earlier hits. The list shows a part of the results. Values without a mark were called inactive.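 How the source made its calls: active means mean activation above the low control average plus 3 SD, as set in the primary screen (cut at about 12% in these data); inactive means the rest.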

target: Troponin I, cardiac muscle (Homo sapiens) + Troponin T, cardiac muscle (Homo sapiens) + Troponin C, slow skeletal and cardiac muscles (Homo sapiens) (UniProt P19429+P45379+P63316); test: calcium sensitizers of cardiac thin filaments – biochemical, IANBD-TnC fluorescence, triplicate, confirmation (AID 504383); conditions: IANBD-labeled cardiac RTF, Ca2+ sensitivity fluorescence; at 7.2 µM; active compounds read high; scaled from EC20 to saturating calcium; tested at EC20 calcium, 0.472 mM;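 further: 0% = DMSO at 0.472 mM calcium and 100% = DMSO at 2.9 mM calcium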
Outline: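 Material: labelled regulated thin filaments; Reagent: 0.472 mM calcium; Incubation: 15 min compound incubation with filaments at 25 °C; Detection: filament fluorescence intensity; Evaluation: fluorescence increase normalised to calcium controls; Benchmarks: low control EC20 calcium, high control EC100 calcium.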

Row | Compound | activation
1 | Cc1cccc(N2CCN(C(=O)Cn3nc(Cc4ccncc4)c4ccccc4c3=O)CC2)c1C | 25.3% (active)
2 | COc1ccc(N=Cc2c(O)c3ccccc3n2C(C)=O)cc1 | 13.7% (active)
3 | O=S(=O)(Nc1nc2ccccc2nc1NCCO)c1cccc(Cl)c1 | 233% (active)
4 | Cn1c(O)c(/C=N/NC(=O)c2cc3ccccc3cc2O)c2ccccc21 | 228% (active)
5 | CCNC(=O)NNC(=O)C1CC(c2cccs2)=NO1 (stereo not drawn) | 4.43%
6 | CCN(CC)c1ccc2cc(-c3nc(-c4cc5ccccc5oc4=O)cs3)c(=O)oc2c1 | 12% (active)
7 | COC(=O)N1c2ccccc2CCc2ccccc21 | 8.65%
8 | C=CC[C@@H](CC(=O)N(CCO)Cc1ccccc1)C(=O)N[C@@H](COC(=O)[C@@H](CC=C)Cc1ccc(F)cc1)Cc1ccccc1 | 0.1%
9 | CCN(CC)C(=O)Cn1c(C)c(/C=C/c2cc[n+](C)cc2)c2ccccc21 | 6.95%
10 | CCOc1ccccc1C1C(C#N)=C(N)SC(N)=C1C#N | 5.25%
11 | O=C1C=C(NCc2ccco2)CC(c2ccc(Cl)cc2)C1 (stereo not drawn) | 4.86%
12 | COC(=O)CN1C(=S)N(c2ccc(OC)cc2)C(=O)/C1=C/c1ccc(N2CCOCC2)cc1 | 11.4%
13 | N#C/C(=C/c1ccc(N2CCOCC2)o1)C(=O)N1CCOCC1 | 10.1%
14 | Cc1c(C)c2c(OCC(=O)N3CCC(O)CC3)cc3c(c2oc1=O)CCC(C)(C)O3 | 3.89%
15 | CCOC(=O)COn1c(=O)c(-c2cc3ccccc3o2)[n+]([O-])c2ccccc21 | 2.03%
16 | CC1(C(=O)Nc2nnc(SCc3ccccc3)s2)Cc2ccccc2C(=O)O1 (stereo not drawn) | 22.1% (active)
17 | O=C1CC(/C=C/c2ccco2)=Nc2ccccc2N1 | 7.68%
18 | CC(=O)Nc1ccc(Nc2cc(N(C)C)c3nonc3c2[N+](=O)[O-])cc1 | 99.2% (active)
19 | OCCN1CCN(CC(O)COc2ccc(C34CC5CC(CC(C5)C3)C4)cc2)CC1 (stereo not drawn) | 90.4% (active)
20 | Cc1nnc(NC(=O)CSc2ncnc3c2cnn3-c2ccccc2C)s1 | 14% (active)
21 | O=C(c1cn(-c2ccccc2)nc1-c1ccc(Br)cc1)N1CCOCC1 | 16.9% (active)

Row | Compound | activation
22 | CCCNS(=O)(=O)c1ccc2c(c1)n(C)c(=O)n2C | 12.4% (active)
23 | COc1cccc(F)c1C(=O)NC(=O)Nc1ccc2nc(C)oc2c1 | 252% (active)
24 | Cn1c(/C(C#N)=C/c2ccc(-c3ccc(S(N)(=O)=O)cc3)o2)nc2ccccc21 | 9.43%
25 | CC(OC(=O)/C(C#N)=C/c1ccc(N(C)C)cc1)C(=O)N(C)Cc1ccccc1 (stereo not drawn) | 18.4% (active)
26 | Cc1ccc(N2C(=O)c3cccc4c(N)ccc(c34)C2=O)c2cccnc12 | 9.53%
27 | CC(COC(=O)c1ccccc1)(COC(=O)c1ccccc1)/[N+]([O-])=C/c1ccccc1 | 32% (active)
28 | O=S(=O)(c1ccccc1Cl)N1CCC(Cc2ccccc2)CC1 | 10.4%
29 | CCOc1cc2c(cc1/C=C/c1noc(C)c1[N+](=O)[O-])OC(C)C2 (stereo not drawn) | 330% (active)
30 | CC1CN(c2ccc(NS(=O)(=O)c3ccccc3)cc2C(=O)O)CC(C)O1 (stereo not drawn) | 98.7% (active)
31 | CCCCOc1ccc(C2OC34CCCCC3C(C#N)(C#N)C2(C#N)C(=N)O4)cc1 (stereo not drawn) | 6.95%
32 | Cc1cc(C(=O)COc2cccc3cccnc23)c(C)n1C | 60.1% (active)
33 | CCN1CC=C2C(C#N)=C(N)C(C#N)(C#N)C(CCc3ccccc3)C2C1 (stereo not drawn) | 11.4%
34 | COc1ccc(C(=O)c2sc3nc(-c4ccccc4)ccc3c2N)cc1 | 85.5% (active)
35 | COc1cc(NC(=O)CSc2nc3ccccc3n2-c2ccccc2)c(C)cc1[N+](=O)[O-] | 6.07%
36 | O=C1c2cccc3c(N4CCCCC4)ccc(c23)C(=O)N1c1ccccc1O | -0.04%
37 | COc1ccc(-n2c(O)c(/C=N/NS(=O)(=O)c3ccc(C)cc3)c3ccccc3c2=O)cc1OC | 46% (active)
38 | Cc1cc(N/C=C\c2nnnn2-c2ccc(F)cc2)no1 | 979% (active)
39 | O=C(C1=NN(c2ccccc2)C2C(=O)N(c3ccc(Cl)cc3)C(=O)C12)c1ccccc1 (stereo not drawn) | 2.79%
40 | CC(C)(C)C1(O)CC(C(F)(F)F)=NN1C(=O)CCCc1ccccc1 (stereo not drawn) | 3.64%
41 | COc1cc2c3nnc(-c4ccc(F)cc4)c-3cn(Cc3cccc(F)c3)c2cc1OC | 446% (active)
42 | O=C(NCc1cccc(F)c1)c1cccc2c1C(=O)c1ccc(N3CCC(Cc4ccccc4)CC3)cc1S2(=O)=O | 14.5% (active)

Row | Compound | activation
43 | O=c1[nH][nH]c(C(F)(F)F)c1C=Nc1cccc(Cl)c1 | 60% (active)
44 | N#CC1=C(N)OC2=C(CC/C2=C\c2ccccc2Cl)C1c1ccccc1Cl (stereo not drawn) | 317% (active)
45 | O=C(O)c1ccc(NC(=S)NC(=O)c2ccc(-c3ccccc3)cc2)cc1 | 78.4% (active)
46 | CC(=O)c1ccc(NC(=O)C2CCCN(S(=O)(=O)c3c(C)[nH]c(=O)[nH]c3=O)C2)cc1 (stereo not drawn) | 58.6% (active)
47 | Cc1ccc(-c2ccc(OC(=O)c3ccc(=O)[nH]c3)c(C)c2)cc1 | 28.2% (active)
48 | Brc1ccc(C2=CC(c3cccs3)n3ncnc3N2)cc1 (stereo not drawn) | 8.78%
49 | CCN1/C(=C\C=C(C(C)=O)C(C)=O)Sc2ccccc21 | 9.03%
50 | CN(C)c1ccc(/C=C/c2ccc3ccccc3n2)cc1 | 14.9% (active)
51 | COc1ccc(/C=c2\s/c(=C/C(=O)c3ccc(C)cc3)[nH]c2=O)c(OC)c1 | 10.7%
52 | O=S(=O)(CCN(CCS(=O)(=O)C(F)(F)F)CC1CCCO1)C(F)(F)F (stereo not drawn) | 17.5% (active)
53 | O=S(=O)(c1ccc(F)cc1)N1CCN(CCOc2ccccc2)CC1 | 956% (active)
54 | COc1ccc(C(=O)/C=C/c2ccc(N(C)C)cc2)c(OC)c1 | 7.89%
55 | CCCn1c(CN2CCN(C(=O)OCC)CC2)nc2cc(NC(=O)CC)ccc21 | 8.96%
56 | CC1CC(C)(C)NC(=S)N1CCCC(=O)Nc1ccccc1F (stereo not drawn) | -0.32%
57 | Cc1ccc(CCC(=O)Nc2cc(Cl)ccc2Cl)o1 | 7.16%
58 | O=C1c2cccc3c([N+](=O)[O-])ccc(c23)C(=O)N1Cc1cccnc1 | 3.03%
59 | COc1cc(/C=C/C(O)=C/C(=O)/C=C/c2ccc(O)cc2)ccc1O | 8.41%
60 | Cc1cc([N+](=O)[O-])nn1CC(=O)Nc1c(C)n(C)n(-c2ccccc2)c1=O | 8.97%
61 | O=c1nc2c(O)cccn2c2c1c(=O)[nH]c1ccccc12 | 11.7% (active)
62 | CC(=O)c1ccc(NC(=O)CN2C(=O)/C(=C/C=C/c3ccccc3)SC2=S)cc1 | 13.7% (active)
63 | Cc1[nH]c(C)c(S(=O)(=O)N2c3ccccc3CC2C)c1C(=O)N1CCCCC1 (stereo not drawn) | 137% (active)
